Test results published in ChEMBL document CHEMBL1155242, “Radiolabeled 5-iodo-3'-O-(17beta-succinyl-5alpha-androstan-3-one)-2'-deoxyuridine and its 5'-monophosphate for imaging and therapy of androgen receptor-positive cancers: synthesis and biological evaluation” (J Med Chem, 2009).

Columns and labels:
Albumin = Albumin (Mus musculus, UniProt P07724); assay: Binding affinity to mouse serum albumin at 10 to 20 uCi/mL after 60 mins by size-exclusion HPLC analysis; type: ADME; conditions: isolated protein, 1 h
In short: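 Radioiodinated compound incubated 60 min with human, rabbit or mouse serum, or with purified human SHBG. Aliquots analysed on a TSK3000 size-exclusion column: 0.1 M potassium phosphate/0.1 M Na2SO4 (1:1, pH 6.8) for 20 min, then 0–40% CH3CN over 20 min, held 30 min, 0.7 mL/min. Protein-bound versus free radioactivity read from the peaks.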

Serum = assay: Stability in human serum assessed as half life at 10 to 20 uCi/mL by reversed phase HPLC analysis; type: ADME, cell-free
In short: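 The compound was incubated with rabbit or human serum at ambient temperature, and aliquots were taken at 1, 5 and 24 h. Aliquots were run on size-exclusion HPLC (TSK3000; 0.1 M potassium phosphate/0.1 M Na2SO4, pH 6.8, then an acetonitrile gradient). Extracts were run on C18 reversed-phase HPLC (water/acetonitrile with 0.07% TFA). Half-lives came from a monoexponential fit.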

[1] = biological target: T1, Sex hormone-binding globulin (Oryctolagus cuniculus, UniProt P15196); assay: Binding affinity to rabbit sex hormone binding globulin at 10 to 20 uCi/mL after 60 mins by reversed phase HPLC analysis; type: ADME; conditions: 1 h
T1 sequence (P15196 whole entry): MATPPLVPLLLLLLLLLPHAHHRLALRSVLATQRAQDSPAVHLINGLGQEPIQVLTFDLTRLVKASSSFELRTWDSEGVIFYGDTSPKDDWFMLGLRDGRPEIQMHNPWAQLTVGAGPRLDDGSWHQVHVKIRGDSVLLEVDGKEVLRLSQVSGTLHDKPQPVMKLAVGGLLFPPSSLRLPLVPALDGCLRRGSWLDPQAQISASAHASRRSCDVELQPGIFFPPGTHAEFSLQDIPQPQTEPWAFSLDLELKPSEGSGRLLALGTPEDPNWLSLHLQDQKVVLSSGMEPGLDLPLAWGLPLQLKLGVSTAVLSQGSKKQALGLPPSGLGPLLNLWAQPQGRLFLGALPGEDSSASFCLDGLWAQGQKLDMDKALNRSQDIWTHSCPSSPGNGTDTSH

[2] = Chemical stability in RPMI-1640 serum-free medium assessed as half life at 12.2 uCi by HPLC analysis; type: physicochemical
OVCAR-3 [3] = assay: Cytotoxicity against human OVCAR-3 cells expressing androgen receptor assessed as cell survival at 0.01 to 5 uCi/mL after 24 hrs; type: functional
OVCAR-3 [4] = assay: Cytotoxicity against human OVCAR-3 cells expressing androgen receptor at 5 uCi/mL after 24 hrs; type: functional
[5] = Biodistribution in […] in athymic NCr mouse xenografted with human OVCAR-3 cells at 45 uCi, ip after 72 hrs by gamma counting; type: ADME, organism-based; conditions: in vivo
In short: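 Athymic NCr-nu/nu mice with ip OVCAR-3; 45 μCi given ip without prior SSKI. Whole-body planar imaging at 72 h with region-of-interest analysis as percent of whole-body activity; peritoneal lavage cells and ascites counted.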

[6] = Clearance in peritoneum of athymic NCr mouse xenografted with human OVCAR-3 cells assessed as half life at 1.12 uCi, ip by gamma counting; type: ADME, organism-based; conditions: in vivo
In short: (§1)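 Peritoneal clearance measured in athymic NCr-nu/nu mice bearing intraperitoneal NIH:OVCAR-3 xenografts after an ip dose of the 125I compound. The peritoneal cavity was lavaged, and 125I was counted in the lavage and in the recovered tumor cells. Half-lives were estimated from the clearance curves.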

[7] = Clearance in peritoneal cavity of athymic NCr mouse xenografted with human OVCAR-3 cells assessed as half life at 1.12 uCi, ip by gamma counting; type: ADME, organism-based; conditions: in vivo; in short: as §1
[8] = Ratio of drug level in tumor to uterus in athymic NCr mouse xenografted with human OVCAR-3 cells at 180 uCi, ip administered 9 days after tumor implantation as six fractionated doses every 4 days measured after 1.5 hrs by gamma counting; type: ADME, organism-based; conditions: in vivo
[9] = Ratio of drug level in tumor to blood in athymic NCr mouse xenografted with human OVCAR-3 cells at 180 uCi, ip administered 9 days after tumor implantation as six fractionated doses every 4 days measured after 24 hrs by gamma counting; type: ADME, organism-based; conditions: tumour
[10] = Ratio of drug level in tumor to liver in athymic NCr mouse xenografted with human OVCAR-3 cells at 180 uCi, ip administered 9 days after tumor implantation as six fractionated doses every 4 days measured after 24 hrs by gamma counting; type: ADME, organism-based; conditions: in vivo
[11] = Ratio of drug level in tumor to blood in athymic NCr mouse xenografted with human OVCAR-3 cells at 180 uCi, ip administered 9 days after tumor implantation as six fractionated doses every 4 days measured after 72 hrs by gamma counting; type: ADME, organism-based; conditions: tumour
OVCAR-3 [12] = assay: Cellular uptake in human OVCAR-3 cells expressing androgen receptor assessed as ratio of [125I]UdR to thymidine incorporation in DNA at 1.75 uCi/mL after 24 hrs by gamma counting; type: ADME, cell-based; conditions: ovcar-3, 24 h
In short: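 OVCAR-3 cells treated with the radioligand; fraction of DNA thymidine replaced by 125IUdR determined after 24 h.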

Mus musculus = assay: Toxicity in athymic NCr mouse xenografted with human OVCAR-3 cells assessed as hematocrit level at 0.25 mCi, ip administered 31 days after tumor implantation as single bolus dose measured 55 days after implantation by gamma counting in presence of SHBG (Rvb= 51.4 +/- 1.6 %); type: organism-based; conditions: in vivo, 1320 h
Blood = assay: Biodistribution in blood of athymic NCr mouse xenografted with human OVCAR-3 cells assessed per gram of tissue at an average 39.5 uCi/dose, ip administered 9 days after tumor implantation as six fractionated doses every 4 days measured after 2 weeks of last dose by gamma counting; type: ADME, organism-based; conditions: in vivo, 336 h
In short: (§2)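 OVCAR-3-bearing and healthy athymic mice given fractionated ip doses on the six-dose every-4-days schedule; tissues, tumor and lavaged cells γ-counted at necropsy, %ID/g; DNA-bound 125I in cells measured as cpm/cell.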

Heart = assay: Biodistribution in heart of athymic NCr mouse xenografted with human OVCAR-3 cells assessed per gram of tissue at an average 39.5 uCi/dose, ip administered 9 days after tumor implantation as six fractionated doses every 4 days measured after 2 weeks of last dose by gamma counting; type: ADME, organism-based; conditions: in vivo, 336 h; in short: as §2
Liver = assay: Biodistribution in liver of athymic NCr mouse xenografted with human OVCAR-3 cells assessed per gram of tissue at an average 39.5 uCi/dose, ip administered 9 days after tumor implantation as six fractionated doses every 4 days measured after 2 weeks of last dose by gamma counting; type: ADME, organism-based; conditions: in vivo, 336 h; in short: as §2
[13] = Biodistribution in tumor of athymic NCr mouse xenografted with human OVCAR-3 cells assessed per gram of tissue at an average 39.5 uCi/dose, ip administered 9 days after tumor implantation as six fractionated doses every 4 days measured after 2 weeks of last dose by gamma counting; type: ADME, organism-based, Neoplasm; conditions: in vivo, 336 h; in short: as §2
LNCaP = assay: Cytotoxicity against human LNCAP cells expressing androgen receptor assessed as drug level required to reduce viable cell count to 37% after 48 hrs; type: functional
In short: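 LNCaP human prostate cancer cells were grown for 48 h with the 125I-labelled compound in the medium, and cell survival was then determined. D37 was expressed as the extracellular concentration in μCi/mL.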

Sequence of Albumin (P07724 whole entry): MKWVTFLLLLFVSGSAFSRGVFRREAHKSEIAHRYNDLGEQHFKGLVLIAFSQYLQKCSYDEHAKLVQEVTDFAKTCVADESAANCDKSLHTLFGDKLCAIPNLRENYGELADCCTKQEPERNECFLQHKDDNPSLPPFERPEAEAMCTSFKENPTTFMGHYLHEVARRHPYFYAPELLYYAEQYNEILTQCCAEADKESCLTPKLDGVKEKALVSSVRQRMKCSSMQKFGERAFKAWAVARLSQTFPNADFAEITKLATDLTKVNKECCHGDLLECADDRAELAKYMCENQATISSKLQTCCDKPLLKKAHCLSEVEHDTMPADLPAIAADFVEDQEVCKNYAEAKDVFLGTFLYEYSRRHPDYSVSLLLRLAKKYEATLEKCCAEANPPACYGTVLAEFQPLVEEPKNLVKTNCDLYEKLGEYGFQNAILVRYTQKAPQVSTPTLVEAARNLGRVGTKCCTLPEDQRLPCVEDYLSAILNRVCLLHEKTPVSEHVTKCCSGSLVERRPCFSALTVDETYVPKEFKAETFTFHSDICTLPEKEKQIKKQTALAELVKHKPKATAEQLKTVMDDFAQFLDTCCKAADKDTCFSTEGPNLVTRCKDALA

| Structure (SMILES) | Activity (Albumin) | t1/2 (Serum) [h] | Activity [1] | t1/2 [2] [h] | Survival (OVCAR-3 [3]) [%] | Activity (OVCAR-3 [4]) [%] | Drug uptake [5] [%] | t1/2 [6] [h] | t1/2 [7] [h] | Ratio [8] | Ratio [9] | Ratio [10] | Ratio [11] | Ratio (OVCAR-3 [12]) | Activity (Mus musculus) [%] | Drug uptake (Blood) [%ID] | Drug uptake (Heart) [%ID] | Drug uptake (Liver) [%ID] | Drug uptake [13] [%ID] | Activity (LNCaP) [uCi/ml] |
| --- | --- | --- | --- | --- | --- | --- | --- | --- | --- | --- | --- | --- | --- | --- | --- | --- | --- | --- | --- | --- |
| C[C@]12CCC(=O)C[C@@H]1CC[C@@H]1[C@@H]2CC[C@]2(C)[C@@H](OC(=O)CCC(=O)O[C@H]3C[C@H](n4cc([125I])c(=O)[nH]c4=O)O[C@@H]3CO)CC[C@@H]12 | Not Active | 14.7 | Active | 54.2 | 95 | 20 | 3.4 | 26 | 68 | 1.4 | 64.7 | 65 | 42.2 |  |  |  |  |  |  |  |
| C[C@]12CCC(=O)C[C@@H]1CC[C@@H]1[C@@H]2CC[C@]2(C)[C@@H](OC(=O)CCC(=O)O[C@H]3C[C@H](n4cc([125I])c(=O)[nH]c4=O)O[C@@H]3COP(=O)(O)O)CC[C@@H]12 |  |  |  |  |  |  |  |  |  |  |  |  |  | 0.002 | 55.2 | 0.003 | 0.003 | 0.017 | 2.892 | 1.7 |
